Reference: ChEMBL document CHEMBL1134798, “Pharmacological evaluation of a diarylmethylene-piperidine derivative: a new potent atypical antipsychotic?” (Bioorg Med Chem Lett, 2001)
The source made the active and inactive calls. No cut-off for these calls is given here.

Legend:
[1] = system: Mus musculus; experiment: Effective dose required for inhibition of DOI-induced head-twitches in mice on ip administration; type: functional
How it was run: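 Head-twitches elicited by ip (±)-DOI hydrochloride, 1.6 mg/kg. Mice (groups of eight) pretreated ip 30 min before DOI. Twitches counted for 5 min starting 5 min after DOI. ED50 by non-linear regression.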

[2] = system: Mus musculus; experiment: Effective dose required for inhibition of apomorphine(sc, 2.5 mg/kg ) induced climbing in mice on ip administration; type: functional; conditions: route intraperitoneal
How it was run: (§1)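 Apomorphine hydrochloride given sc at 2.5 mg/kg to induce climbing and stereotypy. Compounds dosed 30 min earlier, groups of eight mice. ED50 for each behaviour by non-linear regression.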

[3] = system: Mus musculus; experiment: Effective dose required for inhibition of apomorphine(sc, 2.5 mg/kg ) induced stereotypy in mice on ip administration; type: functional; conditions: route intraperitoneal; how it was run: as §1
[4] = system: Mus musculus; experiment: Decrease in number of avoidance responses in mice at a dose ~100 mg/kg; type: functional; conditions: at 100 mg/kg
[5] = system: Mus musculus; experiment: Decrease in number of avoidance responses in mice at a dose ~115 mg/kg; type: functional
[6] = system: Rattus norvegicus; experiment: Decrease in arterial blood pressure by the compound at a dose of 43.1-431 mg/kg in rats 24 hr after oral administration; No significant; type: functional, organism-based; conditions: Artery
[7] = biological target: T1, D(4) dopamine receptor (Homo sapiens, UniProt P21917); experiment: In vitro binding affinity for Dopamine receptor D4
T1 sequence (P21917 whole entry): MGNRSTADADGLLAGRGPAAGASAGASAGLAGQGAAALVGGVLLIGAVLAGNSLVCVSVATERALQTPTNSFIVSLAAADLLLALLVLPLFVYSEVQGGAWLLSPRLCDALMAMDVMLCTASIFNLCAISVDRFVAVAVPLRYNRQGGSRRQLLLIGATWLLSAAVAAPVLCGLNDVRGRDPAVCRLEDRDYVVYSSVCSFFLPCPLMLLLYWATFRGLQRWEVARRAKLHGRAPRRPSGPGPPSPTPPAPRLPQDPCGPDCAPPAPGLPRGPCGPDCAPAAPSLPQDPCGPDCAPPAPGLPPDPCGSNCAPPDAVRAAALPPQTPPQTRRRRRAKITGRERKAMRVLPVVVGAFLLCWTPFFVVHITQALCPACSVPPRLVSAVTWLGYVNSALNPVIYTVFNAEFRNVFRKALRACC

[8] = system: Mus musculus; experiment: Decrease in number of avoidance responses in mice at a dose ~110 mg/kg; type: functional
[9] = system: Mus musculus; experiment: Effective dose required for inhibition of apomorphine(sc, 2.5 mg/kg ) induced climbing in mice on po administration; type: functional
How it was run: (§2)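 Mice were dosed po 30 min before apomorphine hydrochloride (2.5 mg/kg sc), in groups of eight. ED50 for inhibition of climbing or stereotypy was derived by non-linear regression.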

[10] = species: Mus musculus; experiment: Lethality in mice evaluated in IRWIN-test; type: functional
How it was run: (§3)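 Irwin observational test run to a standard protocol after ip administration.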

[11] = system: Mus musculus; experiment: Decrease in d-amphetamine-induced hyperactivity at a dose of 10 umol/kg (p<0.01); type: functional
[12] = system: Mus musculus; experiment: Antagonistic activity on amphetamine-induced stereotypy at a dose of 100 umol/kg (p<0.05); type: functional
[13] = species: Mus musculus; experiment: Anticholinergic effect evaluated in mice using oxotremorine induced tremors; type: functional
How it was run: (§4)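 Oxotremorine 0.25 mg/kg ip induced tremors and salivation. Compounds were given ip 30 min beforehand, groups of six mice. Scoring every 5 min over 30 min. ED50 from non-linear regression.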

[14] = system: Rattus norvegicus; experiment: Increase in heart rate by the compound at a dose of 43.1-431 mg/kg in rats on oral administration; No significant; type: functional, organism-based
[15] = species: Mus musculus; experiment: Anticholinergic effect evaluated in mice using oxotremorine induced salivation; type: functional; how it was run: as §4
[16] = biological target: Serotonin 2 (5-HT2) receptor (Homo sapiens, UniProt P41595+P28223+P28335); experiment: In vitro binding affinity for 5-hydroxytryptamine 2 receptor; type: protein assay
[17] = species: Mus musculus; experiment: Induction of sedation in mice evaluated in IRWIN-test; type: functional; how it was run: as §3
[18] = system: Mus musculus; experiment: Decrease in number of avoidance responses in mice at a dose ~60 mg/kg; type: functional; conditions: at 60 mg/kg
[19] = system: Mus musculus; experiment: Effective dose required for inhibition of apomorphine(sc, 2.5 mg/kg ) induced stereotypy in mice on […]; type: functional; how it was run: as §2
[20] = species: Mus musculus; experiment: Induction of convulsions in mice evaluated in IRWIN-test; type: functional; how it was run: as §3
[21] = system: Rattus norvegicus; experiment: Increase in heart rate by the compound at a dose of 10.5 mg/kg in rats; type: functional
[22] = system: Mus musculus; experiment: Anticholinergic effect evaluated in mice using oxotremorine induced tremors(ip); type: functional
How it was run: (§5)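 Mice were dosed ip 30 min before oxotremorine (0.25 mg/kg ip), in groups of six. Salivation and tremors were scored every 5 min for 30 min. ED50 was derived by non-linear regression.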

[23] = system: Mus musculus; experiment: Decrease in number of avoidance responses in mice at a dose ~10 mg/kg; type: functional; conditions: at 10 mg/kg
[24] = system: Mus musculus; experiment: Induction of catalepsy up to a dose of 160 mg/kg when administered po in mice; No induction; type: functional, organism-based; design: dose 160 mg/kg
[25] = system: Mus musculus; experiment: Anticholinergic effect evaluated in mice using oxotremorine induced salivation(ip); type: functional; how it was run: as §5
[26] = system: Mus musculus; experiment: Decrease in number of avoidance responses in mice at a dose ~50 mg/kg; type: functional
[27] = system: Rattus norvegicus; experiment: Decrease in arterial blood pressure by the compound at a dose of 32.7 mg/kg in rats 0.5-2.5h after administration; type: functional, Artery
[28] = system: Mus musculus; experiment: Decrease in number of avoidance responses in mice at a dose ~25 mg/kg; type: functional

Compound	ED50 [1] [µmol/kg]	ED50 [2] [µmol/kg]	ED50 [3] [µmol/kg]	ED50 [9] [µmol/kg]	Activity [10]	Activity [17]	ED50 [19] [µmol/kg]	Activity [20]	other results
O=C(CCCN1CCC(O)(c2ccc(Cl)cc2)CC1)c1ccc(F)cc1 [HALOPERIDOL]	0.61	0.32	0.31	–	–	–	–	–	–
OCCOCCN1CCN(C2=Nc3ccccc3Sc3ccccc32)CC1 [QUETIAPINE]	9	51	60	–	–	–	–	–	–
NC(=O)C1CCC(CN2CCC(=C(c3ccccc3)c3ccc(F)cc3)CC2)O1 (configuration not stated)	16	46	69	140	1000	100	290	320	Decrease in No. of avoidence responses [4]: 27%; Decrease in No. of avoidence responses [5]: 80%; Decrease in arterial blood pressure [6]: inactive; Ki [7]: 158 nM; Decrease in No. of avoidence responses [8]: 45%; Decrease [11]: 44%; Decrease [12]: 13%; Activity [13]: 32; Increase in heart rate [14]: inactive; Activity [15]: 20; Log Ki [16]: -7.5; Decrease in No. of avoidence responses [18]: 12.5%
CN1CCN(C2=Nc3cc(Cl)ccc3Nc3ccccc32)CC1 [CLOZAPINE]	1.5	28	67	30	320	3.2	62	180	Increase in heart rate [21]: 49%; Activity [22]: 12; Decrease in No. of avoidence responses [23]: 10%; Induction of catalepsy [24]: inactive; Activity [25]: 8; Decrease in No. of avoidence responses [26]: 85%; Decrease in arterial blood pressure [27]: 32%; Decrease in No. of avoidence responses [28]: 65%
